pIC50: −log10 of the molar value. Converted amounts (≈) assume the structure as drawn. Where a SMILES comes first, the peptide text is derived from it.

Experiment [1] concerns the target Human immunodeficiency virus type 1 protease (Human immunodeficiency virus 1, UniProt Q72874). The experiment can be described thus: Inhibition of HIV-1 protease. It is filed as functional. The gist of the method:
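HIV-1 protease peptide hydrolysis: octapeptide substrate H2N-ValSerGlnAsn(β-naphthyl-Ala)ProIle-Val-OH at 430 μM (Km = 160 μM), enzyme at 0.030 nM; cleavage quantitated by HPLC; IC50 from this readout.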

Experiment [2] concerns H9. The experiment can be described thus: Minimum inhibitory concentration required to prevent HIV infection was determined in H9 human T-lymphoid cell culture. It is filed as functional. Summed up: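 H9 human T-lymphoid cells were infected with HIV-1 IIIb at a multiplicity of infection of 1.0%, with no compound present. Compound was added 1 day after infection, predissolved in DMSO and serially diluted in RPMI-1640 with 10% FBS. Medium with fresh compound was replaced every 2–3 days. Cells were harvested at 14 days and scored by immunofluorescence with anti-HIV-1 human serum. MIC was the lowest concentration totally preventing spread beyond the initially infected cells.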

Experiment [3] deals with T1, Renin (Rattus norvegicus, UniProt P08424).
T1 sequence (P08424 whole entry): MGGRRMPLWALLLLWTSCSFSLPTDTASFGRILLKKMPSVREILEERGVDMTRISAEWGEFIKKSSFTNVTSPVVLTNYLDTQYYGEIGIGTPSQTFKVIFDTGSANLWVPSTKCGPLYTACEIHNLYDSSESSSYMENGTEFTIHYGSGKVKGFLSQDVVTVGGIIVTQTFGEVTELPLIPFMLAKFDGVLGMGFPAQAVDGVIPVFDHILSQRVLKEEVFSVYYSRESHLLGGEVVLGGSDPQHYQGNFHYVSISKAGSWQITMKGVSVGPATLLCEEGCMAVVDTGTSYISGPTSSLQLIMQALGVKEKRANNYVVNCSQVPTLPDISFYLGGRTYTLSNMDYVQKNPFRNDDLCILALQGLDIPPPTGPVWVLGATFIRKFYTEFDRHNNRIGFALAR
The experiment can be described thus: Concentration required to inhibit 50% activity of plasma renin was determined at pH 7.4; Inactive. It is filed as functional, cell-free.

For experiment [4], the target named is T1, Renin. The experiment can be described thus: Concentration required to inhibit 50% activity of renin was determined. Format: functional. The gist of the method:
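Purified plasma renin, assayed at pH 7.4; IC50 reported.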

Take `CC(C)CC(NC(=O)[C@H](Cc1ccccc1)C[C@H](O)[C@H](Cc1ccccc1)NC(=O)OC(C)(C)C)C(=O)NCCc1ccccc1` (stereo partly specified): the pIC50 in experiment [1] is 7.92.
Turning to `CC(C)(C)OC(=O)N[C@@H](Cc1ccccc1)[C@@H](O)C[C@@H](Cc1ccccc1)C(=O)NCc1ccccc1`, in experiment [2], the MIC was > 50 µM. The molecule further had a negative logarithm of the IC50 (pIC50) in experiment [1] of 6.95.
Turning to `CC(C)CC(NC(=O)[C@H](Cc1ccccc1)C[C@H](O)[C@H](Cc1ccccc1)NC(=O)OC(C)(C)C)C(=O)NCc1ccccc1` (stereo partly specified), in experiment [2], the MIC was determined as 3 µM (≈ 1.85 µg/mL). This molecule showed a pIC50 in experiment [1] of 8.85.
On the same counts, the results for `CCC(C)C(NC(=O)[C@H](Cc1ccccc1)C[C@H](O)[C@H](Cc1ccccc1)NC(=O)OC(C)(C)C)C(=O)NCc1ccccc1` (stereo partly specified) are 1.5 µM (≈ 0.924 µg/mL) and 9.15.
In the same order, the values of `CCC(C)C(NC(=O)[C@H](Cc1ccccc1)C[C@H](O)[C@H](Cc1ccccc1)NC(=O)OC(C)(C)C)C(=O)NCC(O)CO` (stereo partly specified) are 1.5 µM (≈ 0.9 µg/mL) and 9.82.
For the molecule `CC(C)C[C@H](NC(=O)[C@H](Cc1ccccc1)C[C@H](O)[C@H](Cc1ccccc1)NC(=O)OC(C)(C)C)C(=O)N[C@@H](Cc1ccccc1)C(N)=O`, the MIC in experiment [2] was found to be 6 µM (≈ 4.04 µg/mL). The figures for the pIC50 in experiment [1] and in experiment [3] were 9.22 and < 5.00, respectively.
In experiment [2], `CC[C@H](C)[C@H](NC(=O)[C@H](Cc1ccccc1)C[C@H](O)[C@H](Cc1ccccc1)NC(=O)OC(C)(C)C)C(=O)NCc1nc2ccccc2[nH]1` yielded an MIC of 0.2 µM (≈ 0.131 µg/mL). In addition, the negative-log IC50 (pIC50) in experiment [1] is 10.15.
On the same counts, the results for `CC[C@H](C)[C@H](NC(=O)[C@H](C/C=C/c1ccccc1)C[C@H](O)[C@H](Cc1ccccc1)NC(=O)OC(C)(C)C)C(=O)NCc1nc2ccccc2[nH]1` are 0.012 µM (≈ 0.00818 µg/mL) and 10.52.
As for `CC(C)C[C@H](NC(=O)[C@H](Cc1ccccc1)C[C@H](O)[C@H](Cc1ccccc1)NC(=O)[C@H](Cc1ccccc1)NC(=O)OC(C)(C)C)C(=O)N[C@@H](Cc1ccccc1)C(N)=O`, in experiment [1], the pIC50 was 7.70.
Consider `CC(C)C[C@H](NC(=O)[C@H](Cc1ccccc1)C[C@H](O)[C@H](Cc1ccccc1)NC(=O)CC(C)(C)C)C(=O)N[C@@H](Cc1ccccc1)C(N)=O`, for which the negative-log IC50 (pIC50) in experiment [1] was 8.22.
`CC(C)CC(NC(=O)[C@H](Cc1ccccc1)C[C@H](O)[C@H](Cc1ccccc1)NC(=O)OC(C)(C)C)C(N)=O` (stereo partly specified) yielded an MIC in experiment [2] of 6 µM (≈ 3.15 µg/mL). This molecule gave a negative-log IC50 (pIC50) in experiment [1] of 7.92.
Consider `CC(C)CCNC(=O)[C@H](Cc1ccccc1)C[C@H](O)[C@H](Cc1ccccc1)NC(=O)OC(C)(C)C`, for which the pIC50 in experiment [1] was 6.33.
Molecule `CC(C)C[C@H](NC(=O)[C@H](C/C=C/c1ccccc1)C[C@H](O)[C@H](Cc1ccccc1)NC(=O)OC(C)(C)C)C(=O)N[C@@H](Cc1ccccc1)C(N)=O` showed an MIC in experiment [2] of 6 µM (≈ 4.19 µg/mL). For the same molecule, the pIC50 in experiment [1] was 9.82.
The molecule `CC(C)C[C@H](NC(=O)[C@H](Cc1ccccc1)C[C@H](O)[C@H](Cc1ccccc1)NC(=O)[C@H](Cc1ccccc1)NC(=O)[C@H](Cc1ccccc1)NC(=O)OC(C)(C)C)C(=O)N[C@@H](Cc1ccccc1)C(N)=O` (HELM PEPTIDE1{[CC(C)(C)OC(=O)[*:2]].F.F.[O=C([C@H](Cc1ccccc1)C[C@H](O)[C@H](Cc1ccccc1)N[*:1])[*:2]].L.F.[am]}$$$$V2.0) yielded an MIC in experiment [2] of 50 µM (≈ 48.4 µg/mL). Further, the negative logarithm of the IC50 (pIC50) was 9.00 in experiment [1] and 7.14 in experiment [4].

Usually pIC50 stands for −log10 of the IC50, conventionally taken in molar units.

For the origin of these results see ChEMBL document CHEMBL1125636, “L-687,908, a potent hydroxyethylene-containing HIV protease inhibitor” (J Med Chem, 1991).
